Here are results for 17 molecules from ChEMBL document CHEMBL1124520, “New kelatorphan-related inhibitors of enkephalin metabolism: improved antinociceptive properties” (J Med Chem, 1989).

The nature of assay [1]: Inhibition of dipeptidyl amino peptidase activity in rat brain with 10 nM [3H]Leu-enkephalin as substrate. The assay is classed as tissue-based. A digest of the protocol: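 Membrane-bound dipeptidylaminopeptidase purified from rat brain. Preincubated 15 min at 25 °C in 50 mM Tris-HCl with or without inhibitor. […] IC50 by log-probit over five inhibitor concentrations; mean ± SEM, three independent experiments.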

The next assay addresses T1, Aminopeptidase N (Sus scrofa, UniProt P15145).
T1 sequence (P15145 whole entry): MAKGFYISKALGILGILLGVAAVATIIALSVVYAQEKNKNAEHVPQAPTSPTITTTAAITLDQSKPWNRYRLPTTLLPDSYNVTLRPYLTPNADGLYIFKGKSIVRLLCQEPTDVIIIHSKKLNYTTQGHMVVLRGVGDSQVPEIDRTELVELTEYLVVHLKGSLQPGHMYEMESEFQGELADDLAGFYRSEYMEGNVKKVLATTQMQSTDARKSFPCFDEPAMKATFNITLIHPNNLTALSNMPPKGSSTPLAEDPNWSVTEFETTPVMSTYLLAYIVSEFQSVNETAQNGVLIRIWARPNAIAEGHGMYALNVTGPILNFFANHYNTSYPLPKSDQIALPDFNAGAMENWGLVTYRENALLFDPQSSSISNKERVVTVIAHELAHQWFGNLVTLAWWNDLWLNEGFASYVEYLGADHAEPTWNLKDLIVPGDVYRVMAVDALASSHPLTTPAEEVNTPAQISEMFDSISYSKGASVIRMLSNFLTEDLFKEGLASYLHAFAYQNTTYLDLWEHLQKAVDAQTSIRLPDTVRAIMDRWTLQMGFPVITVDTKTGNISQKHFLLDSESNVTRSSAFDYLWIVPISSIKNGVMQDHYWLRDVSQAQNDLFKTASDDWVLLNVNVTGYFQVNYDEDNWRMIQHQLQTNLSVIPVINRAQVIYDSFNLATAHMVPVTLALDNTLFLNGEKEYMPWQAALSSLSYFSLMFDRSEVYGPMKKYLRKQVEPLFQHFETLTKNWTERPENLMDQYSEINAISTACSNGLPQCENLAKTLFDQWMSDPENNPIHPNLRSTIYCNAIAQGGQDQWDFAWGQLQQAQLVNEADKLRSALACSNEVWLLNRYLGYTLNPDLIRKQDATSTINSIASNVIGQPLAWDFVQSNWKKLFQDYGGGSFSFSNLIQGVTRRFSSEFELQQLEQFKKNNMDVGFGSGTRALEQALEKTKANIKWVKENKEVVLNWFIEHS
Nature of the assay: Inhibition of Aminopeptidase N activity in pig kidney with 10 nM [3H]Leu-enkephalin as substrate. The assay is classed as tissue-based. A digest of the protocol: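 Commercial aminopeptidase N, used unpurified. Enzyme preincubated 15 min at 25 °C with or without rising inhibitor concentrations in 50 mM Tris-HCl. [3H]Leu-enkephalin (Km 50 μM) added to 10 nM final. Stopped after 30 min with HCl; tritiated metabolites separated on polystyrene beads. IC50 from log-probit of five concentrations, mean ± SEM of three independent experiments.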

Another assay addresses T2, Neprilysin (Oryctolagus cuniculus, UniProt P08049).
T2 sequence (P08049 whole entry): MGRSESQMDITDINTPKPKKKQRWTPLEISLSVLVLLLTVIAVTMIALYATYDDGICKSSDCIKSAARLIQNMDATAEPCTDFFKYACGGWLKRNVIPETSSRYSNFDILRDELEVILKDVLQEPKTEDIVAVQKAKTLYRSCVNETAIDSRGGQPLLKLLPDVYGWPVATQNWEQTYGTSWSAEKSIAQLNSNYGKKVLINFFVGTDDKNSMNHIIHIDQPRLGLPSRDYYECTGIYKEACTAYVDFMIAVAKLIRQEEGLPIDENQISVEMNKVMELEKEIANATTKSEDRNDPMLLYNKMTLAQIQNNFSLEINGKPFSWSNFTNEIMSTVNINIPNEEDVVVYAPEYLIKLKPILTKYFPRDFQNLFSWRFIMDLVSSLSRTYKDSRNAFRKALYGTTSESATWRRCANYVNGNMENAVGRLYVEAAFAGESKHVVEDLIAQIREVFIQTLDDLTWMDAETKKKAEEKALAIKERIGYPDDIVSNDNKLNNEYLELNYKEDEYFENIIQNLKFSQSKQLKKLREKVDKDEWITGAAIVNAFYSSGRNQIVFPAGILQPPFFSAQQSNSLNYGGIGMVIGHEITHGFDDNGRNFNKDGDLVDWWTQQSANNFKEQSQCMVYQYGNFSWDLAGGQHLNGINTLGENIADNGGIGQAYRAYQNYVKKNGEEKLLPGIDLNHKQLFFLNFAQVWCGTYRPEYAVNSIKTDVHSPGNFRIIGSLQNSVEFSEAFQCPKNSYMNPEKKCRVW
Nature of the assay: Inhibition of neutral endopeptidase activity in rabbit kidney with 20 nM [3H]D-Ala2-Leu-enkephalin as substrate. The gist of the method: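 NEP purified to homogeneity from rabbit kidney, 1 pmol/100 μL final, preincubated 15 min at 25 °C in 50 mM Tris-HCl with or without inhibitor. [3H]-D-Ala2-Leu-enkephalin (Km 30 μM) added at 20 nM final. Reaction stopped at 30 min with 0.5 M HCl; products separated on polystyrene beads. IC50 from log-probit of five concentrations, mean ± SEM of three experiments.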

The subject of a further assay is Mus musculus. Nature of the assay: Analgesic effect when injected intracerebroventricularly at 50 (microg). The format is functional. The gist of the method:
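Male Swiss mice (23–25 g), icv dose of 50 μg in 10 μL saline, n = 10 per group. Hot plate at 55 ± 0.5 °C; jump latency read 15 min after injection, cutoff 240 s. Compared with vehicle controls by ANOVA and Bonferroni test. % analgesia = (experimental − control latency)/(240 s − control latency).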

The structures appear in SMILES notation.

`CC(CC(=O)O)NC(=O)C(CC(=O)NO)Cc1ccccc1` (stereo in doubt; C): the values for the IC50 (in assay [1]; against Aminopeptidase N; against Neprilysin) were 0.0009 µM, 0.35 µM and 0.0017 µM, respectively.
The corresponding values for `O=C(O)CCCNC(=O)C(CC(=O)NO)Cc1ccccc1` (configuration not stated) are 0.15 µM, 1.5 µM and 0.0275 µM.
Turning to `O=C(CC(Cc1ccccc1)C(=O)NC(Cc1ccccc1)C(=O)O)NO` (configuration not stated), the IC50 on Aminopeptidase N stood at 0.13 µM.
Turning to `O=C(O)C[C@H](Cc1ccccc1)NC(=O)[C@H](CC(=O)NO)Cc1ccccc1`, the results for the 50% inhibitory concentration (IC50) (in assay [1]; against Aminopeptidase N; at Neprilysin) were 0.0285 µM, 1.43 µM and 0.0076 µM, respectively.
With `C[C@H](NC(=O)[C@@H](CC(=O)NO)Cc1ccccc1)C(=O)O` [KELATORPHAN], in the assay with Mus musculus, the Analgesia amounted to 50% and the Latency time is listed as 167.2 s.
Consider `O=C(O)CCCCNC(=O)C(CC(=O)NO)Cc1ccccc1` (configuration not stated), for which the 50% inhibitory concentration (IC50) in assay [1] was found to be 0.25 µM; against Aminopeptidase N, 0.5 µM; on Neprilysin, 0.0515 µM.
In the case of `O=C(O)C[C@H](NC(=O)[C@@H](CC(=O)NO)Cc1ccccc1)c1ccccc1` (racemic), the IC50 came out at 0.0026 µM in assay [1], 0.0325 µM on Aminopeptidase N and 0.0029 µM on Neprilysin. The molecule also returned an Analgesia with Mus musculus of 62.1%. Moreover, the Latency time in the assay with Mus musculus is reported as 184.8 s.
On to `O=C(CC(Cc1ccccc1)C(=O)NCC(Cc1ccccc1)C(=O)O)NO` (configuration not stated), for which the IC50 in assay [1] was 0.0025 µM; on Aminopeptidase N, 0.0715 µM; at Neprilysin it was 0.0018 µM. In the assay with Mus musculus, this molecule yielded an Analgesia of 39.4%. Besides, the Latency time in the assay with Mus musculus is 151.8 s.
Take `CC(NC(=O)C(CC(=O)NO)Cc1ccccc1)C(C)C(=O)O` (stereo in doubt; 11B): the results for the IC50 (in assay [1]; at Neprilysin) were 0.0175 µM and 0.013 µM, respectively.
As for `CC(CNC(=O)C(CC(=O)NO)Cc1ccccc1)C(=O)O` (configuration not stated), the IC50 was determined as 0.023 µM in assay [1], 0.36 µM at Aminopeptidase N and 0.0023 µM on Neprilysin. This molecule also had an Analgesia with Mus musculus of 46.6%. The Latency time with Mus musculus is reported as 162.3 s.
`O=C(O)CNC(=O)C(CC(=O)NO)Cc1ccccc1` (configuration not stated): the half-maximal inhibitory concentration (IC50) in assay [1] stood at 0.021 µM; on Aminopeptidase N, 2 µM.
`CC(NC(=O)C(CC(=O)NO)Cc1ccccc1)C(C)C(=O)O` (stereo in doubt; 11A): the results for the IC50 (in assay [1]; against Neprilysin) were 0.0105 µM and 0.0265 µM, respectively.
For `O=C(O)CCNC(=O)C(CC(=O)NO)Cc1ccccc1` (configuration not stated), the IC50 in assay [1] came out at 0.036 µM; against Aminopeptidase N it was 0.67 µM; against Neprilysin, 0.0024 µM. Besides, in the assay with Mus musculus, the Analgesia stood at 21.5%. Also, the Latency time in the assay with Mus musculus amounted to 125.3 s.
The corresponding values for `O=C(O)C[C@H](Cc1ccccc1)NC(=O)[C@@H](CC(=O)NO)Cc1ccccc1` (racemic) are 0.00046 µM, 0.0225 µM, 0.003 µM, 68.2% and 193.7 s.
In the case of `CC(CC(=O)O)NC(=O)C(CC(=O)NO)Cc1ccccc1` (stereo in doubt; 6), the IC50 in assay [1] is 0.01 µM; against Aminopeptidase N, 0.445 µM; at Neprilysin it was 0.002 µM. The Analgesia with Mus musculus was determined as 20.5%. The Latency time in the assay on Mus musculus was 124 s.
For `CN(C(=O)C(CC(=O)NO)Cc1ccccc1)C(Cc1ccccc1)C(=O)O` (configuration not stated), the results for the IC50 (in assay [1]; against Aminopeptidase N; against Neprilysin) were 0.0023 µM, 0.12 µM and 0.15 µM, respectively.
For `O=C(O)C[C@H](NC(=O)[C@H](CC(=O)NO)Cc1ccccc1)c1ccccc1`, the IC50 in assay [1] came to 0.0072 µM; against Aminopeptidase N, 0.4 µM; against Neprilysin, 0.003 µM.

As a reminder, the IC50 is the concentration at which inhibition is half-maximal. The low end stands for greater potency, the high end for weaker potency.
